The text below walks through data of ChEMBL document CHEMBL1148795 (J Med Chem, 2007).

For series [1], the system named is Human immunodeficiency virus 1. The series is described as follows: Antiviral activity against HIV1 3B in human MT4 cells by MTT assay. The note with it: for pEC50: Human immunodeficiency virus 1, 3B. For orientation: Formazan colour is commonly taken as a measure of viable cells.
In series [2] the test system is Human immunodeficiency virus 2. The series is described as follows: Antiviral activity against HIV2 ROD in human MT4 cells by MTT assay.
Series [3] is described as follows: Cytotoxicity against human CEM-SS cells by MTT assay. Format: cell-based.
The nature of series [4]: Metabolic stability in rat plasma. Format: ADME, cell-free. In outline: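 Compounds were incubated in reconstituted rat plasma (two lots, checked with a control compound), with 1,1-diphenylethylene as internal standard. Aliquot supernatants were analysed by HPLC with UV detection. Half-lives came from regression fits of concentration versus time and were averaged over at least two replicates.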

Series [5] concerns Human immunodeficiency virus 1. As to the kind of experiment: Antiviral activity against HIV1 with RT Y181C mutation. Type of series: functional, organism-based. The method, boiled down:
(§1)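 Cytoprotection assay in CEM-SS cells infected with HIV-1 strains engineered to carry the NNRTI-resistance RT mutation (K103N or Y181C). Activity is expressed as the EC50 for protection of the cells from virus-induced cytopathic effect.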

The target of series [6] is Human immunodeficiency virus type 1 reverse transcriptase (Human immunodeficiency virus 1, UniProt Q72547). The series is described as follows: Inhibition of HIV1 reverse transcriptase.
Series [7] in a line: Cytotoxicity against human MT4 cells by MTT assay. Type of series: cell-based.
Series [8] deals with Human immunodeficiency virus 1. As to the kind of experiment: Antiviral activity against HIV1 RF in human CEM-SS cells by XTT assay. Format: functional, organism-based. The following applies: for pEC50: Human immunodeficiency virus 1, RF.
For series [9], the system named is Human immunodeficiency virus 1. As to the kind of experiment: Antiviral activity against HIV1 with RT K103N mutation. Format: functional, organism-based. In outline:
as §1

Molecules are shown by their SMILES. pEC50, pIC50: −log10 of the molar value. Active and inactive are the calls of the source. The calls are words filed in the database; no cut-off is given here. A value given as a limit tells only on which side of the number the result lay.

Turning to `COc1c(C)cc(/C(=C/CCCc2nnc(C)o2)c2ccc(C#N)cc2)cc1C(=O)SC`, the result in [1], in [2] and in series [8] was inactive. The half-maximal cytotoxic concentration (CC50) amounted to 4.8 µM in series [3] and 7.6 µM in series [7]. In series [4], this molecule registered a half-life of 0.692 h. The negative logarithm of the EC50 (pEC50) in series [5] is less than 4.00; in series [9], less than 4.30. Besides, the pIC50 in series [6] is 6.35.
Take `COC(=O)c1cc(/C(=C\CCc2nnc(C)o2)c2cc(C)c3onc(OC)c3c2)cc(C)c1OC`: the negative logarithm of the EC50 (pEC50) in [1] was 6.38; in series [5], less than 4.00; in series [8], 6.44; in series [9] it was 6.10. Also, in [2], the result was inactive. Also, the figures for the CC50 in [3] and in series [7] were 2.8 µM and 6.4 µM, respectively. In series [4], this molecule yielded a half-life of 5.52 h. For the same molecule, the pIC50 in [6] is 6.41.
`COC(=O)c1cc(/C(=C\CCc2nnc(C)o2)c2cc(C)c3on(C)c(=O)c3c2)cc(C)c1OC`: the pEC50 is 5.57 in series [1], less than 4.00 in [5], 5.52 in series [8] and less than 4.30 in series [9]. Also, the result in series [2] was inactive. For the same molecule, the figures for the CC50 in series [3] and in [7] were 7.7 µM and 41 µM, respectively. This molecule came in with a half-life in series [4] of 3.66 h. The molecule further showed a negative logarithm of the IC50 (pIC50) in series [6] of 5.13.
For `COc1c(C)cc(C(=CCCCc2nnc(C)o2)c2cc(C)c(OC)c(C(=O)SC)c2)cc1C(=O)SC`, the pEC50 was 5.89 in series [1], less than 4.00 in series [5], 5.66 in series [8] and less than 4.30 in series [9]. For the same molecule, in [2], the outcome was inactive. Further, the CC50 was 5.3 µM in [3] and 4.4 µM in series [7]. The molecule further registered a half-life in series [4] of 1.27 h. The pIC50 in [6] is 5.17.
Turning to `COc1c(C)cc(/C(=C\CCCc2nnc(C)o2)c2cccc(C#N)c2)cc1C(=O)SC`, the negative logarithm of the EC50 (pEC50) in [1] is 6.08; in [5], less than 4.00; in series [8], 6.30; in series [9], 5.92. The result in [2] was inactive. Further, the 50% cytotoxic concentration (CC50) was determined as 12 µM in series [3] and 36 µM in series [7]. Also, in series [4], the half-life was 3.68 h. In series [6], this molecule showed a pIC50 of 6.28.
With `COc1c(C)cc(/C(=C/CCc2nnc(C)o2)c2ccc3oc(=O)n(C)c3c2)cc1C(=O)SC`, the pEC50 in series [1] is 6.16; in series [2] (Human immunodeficiency virus 2, ROD), 5.33; in [5] it was less than 4.00; in [8], 6.22; in series [9], 6.00. In addition, the results for the CC50 in series [3] and in series [7] were 5.9 µM and 12 µM, respectively. The half-life in [4] was found to be 12.3 h. Further, the pIC50 in series [6] was 5.59.
Turning to `COC(=O)c1cc(/C(=C\CCc2nnc(C)o2)c2cccc(C#N)c2)cc(C)c1OC`, the outcome in series [1], in series [2] and in series [8] was inactive. Also, the CC50 came out at 4.5 µM in series [3] and 8.1 µM in series [7]. This molecule had a half-life in series [4] of 1.89 h. The negative logarithm of the EC50 (pEC50) in series [5] was less than 4.00; in series [9] it was less than 4.30. The same molecule showed a pIC50 in series [6] of 4.54.
In the case of `COc1c(C)cc(/C(=C\CCc2nnc(C)o2)c2cc(C)c3onc(OC)c3c2)cc1C(=O)SC`, the negative logarithm of the EC50 (pEC50) in series [1] is 6.09; in series [5] it was less than 4.00; in [8] it was 6.28; in series [9] it was less than 4.30. In addition, in [2], the outcome was inactive. Also, the cytotoxic concentration (CC50) stood at 2.1 µM in series [3] and 4.4 µM in series [7]. In series [4], the half-life worked out at 18.2 h. Besides, the negative-log IC50 (pIC50) in series [6] is 6.05.
As for `COc1c(C)cc(/C(=C\CCCc2nnc(C)o2)c2ccc(C#N)cc2)cc1C(=O)SC`, the pEC50 is 6.44 in [1], less than 4.00 in [5], 6.22 in series [8] and 5.64 in [9]. The result in series [2] was inactive. The CC50 in [3] was determined as 8.9 µM; in [7], 36 µM. The molecule further gave a half-life in [4] of 0.75 h. This molecule also had a pIC50 in series [6] of 5.49.
As to `COc1c(C)cc(/C(=C\CCCc2nnc(C)o2)c2cc(C)c3onc(OC)c3c2)cc1C(=O)SC`, the pEC50 was 6.85 in [1], less than 4.00 in series [5], 7.30 in series [8] and 6.40 in series [9]. In [2], the result was inactive. The figures for the CC50 in series [3] and in series [7] were 5.7 µM and 7 µM, respectively. This molecule showed a half-life in series [4] of 14.4 h. Moreover, the negative logarithm of the IC50 (pIC50) in series [6] was 6.33.

The term CC50 denotes the concentration that lowers cell viability or growth by half. Usually half-life stands for the time in which the quantity being followed falls by half. For orientation: pEC50 means the EC50 on a negative log10 scale, so that one unit is a factor of ten. A word on the pIC50: it is the IC50 on a negative log10 scale, so that one unit is a factor of ten. A lower pIC50 goes with a large IC50.
